Values joined by “and” are separate entries in the source; they are usually repeats but may differ in a detail not shown here. Equal values may be shown once. Values belong to the molecule of their own block, whether it stands above or below them. Active and inactive are the calls of the source. The rule behind the calls is not given here.
Columns and labels:
Rattus norvegicus [1] = assay: Tested for in vivo inhibition of galactitol accumulation in the sciatic nerve of galactose-fed rats at the dose of 50.9 (mg/kg/day); format: functional
Procedure, shortened: (§1)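 Rats fed a 20% galactose diet for 4 days, with test compound given in the diet at the stated daily dose (mg/kg/day). Read-out is inhibition of galactitol (polyol) accumulation in sciatic nerve. Values are % inhibition, mean ± SEM of six animals; p < 0.01 unless marked (some p < 0.05). NS = no significant inhibition of polyol accumulation. Tolrestat was the reference standard.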

Rattus norvegicus [2] = assay: Tested for in vivo inhibition of galactitol accumulation in the lens of galactose-fed rats at the dose of 50.9 (mg/kg/day); format: functional, Lens of camera-type eye
[3] = biological target: Aldo-keto reductase family 1 member B1 (Bos taurus) (UniProt P16116); assay: Inhibition of aldose reductase activity in partially purified bovine lens preparation at 10e-5 M
Procedure, shortened: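 Partially purified bovine lens aldose reductase. Reduction of DL-glyceraldehyde substrate followed spectrophotometrically. Activity expressed as average inhibition at the tested concentrations, 1×10^-5, 1×10^-6, 1×10^-7 and 4×10^-6 M as printed; IC50 in M where given.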

Rattus norvegicus [4] = assay: Tested for in vivo inhibition of galactitol accumulation in the lens of galactose-fed rats at the dose of 56.1 (mg/kg/day); format: functional, Lens of camera-type eye
Procedure, shortened: (§2)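 Galactosemic rats were fed 20% galactose for 4 days, with the compound mixed into the diet. […] galactitol accumulation was measured, and activity is given as % inhibition at the stated daily dose (mg/kg/day). Values are mean ± SEM of six animals; p < 0.01 unless indicated. NS means no significant inhibition of polyol accumulation.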

Rattus norvegicus [5] = assay: Tested for in vivo inhibition of galactitol accumulation in the sciatic nerve of galactose-fed rats at the dose of 56.1 (mg/kg/day); format: functional; procedure, shortened: as §1
Rattus norvegicus [6] = assay: Tested for in vivo inhibition of galactitol accumulation in the sciatic nerve of galactose-fed rats at the dose of 24.4 (mg/kg/day); format: functional
Procedure, shortened: (§3)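 Rats were given a 20% galactose diet for 4 days, with the test compound administered in the diet. Sciatic nerve galactitol accumulation was measured, and activity is given as % inhibition at the stated daily dose (mg/kg/day). Values are mean ± SEM, n = 6 animals; p < 0.01 unless indicated. NS means no significant inhibition of polyol accumulation.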

Rattus norvegicus [7] = assay: Tested for in vivo inhibition of galactitol accumulation in the lens of galactose-fed rats at the dose of 24.4 (mg/kg/day); NS=Not significant; format: functional, organism-based; settings: Lens of camera-type eye
Rattus norvegicus [8] = assay: Tested for in vivo inhibition of galactitol accumulation in the lens of galactose-fed rats at the dose of 50.5 (mg/kg/day); format: functional, Lens of camera-type eye
Rattus norvegicus [9] = assay: Tested for in vivo inhibition of galactitol accumulation in the sciatic nerve of galactose-fed rats at the dose of 50.5 (mg/kg/day); format: functional; procedure, shortened: as §1
Rattus norvegicus [10] = assay: Tested for in vivo inhibition of galactitol accumulation in the sciatic nerve of galactose-fed rats at the dose of 1.0 (mg/kg/day); format: functional; procedure, shortened: as §3
Rattus norvegicus [11] = assay: Tested for in vivo inhibition of galactitol accumulation in the lens of galactose-fed rats at the dose of 25.4 (mg/kg/day); NS=Not significant; format: functional, organism-based; settings: Lens of camera-type eye
Rattus norvegicus [12] = assay: Tested for in vivo inhibition of galactitol accumulation in the sciatic nerve of galactose-fed rats at the dose of 25.4 (mg/kg/day); format: functional; procedure, shortened: as §3
Rattus norvegicus [13] = assay: Tested for in vivo inhibition of galactitol accumulation in the lens of galactose-fed rats at the dose of 47 (mg/kg/day); NS=Not significant; format: functional, organism-based; settings: Lens of camera-type eye
Rattus norvegicus [14] = assay: Tested for in vivo inhibition of galactitol accumulation in the sciatic nerve of galactose-fed rats at the dose of 47 (mg/kg/day); format: functional; procedure, shortened: as §3
Rattus norvegicus [15] = assay: Tested for in vivo inhibition of galactitol accumulation in the sciatic nerve galactose-fed rats at the dose of 25.9 (mg/kg/day); format: functional; procedure, shortened: as §3
Rattus norvegicus [16] = assay: Tested for in vivo inhibition of galactitol accumulation in the lens of galactose-fed rats at the dose of 25.9 (mg/kg/day); NS=Not significant; format: functional, organism-based; settings: Lens of camera-type eye
Rattus norvegicus [17] = assay: Tested for in vivo inhibition of galactitol accumulation in the sciatic nerve of galactose-fed rats at the dose of 57.2 (mg/kg/day); format: functional; procedure, shortened: as §1
Rattus norvegicus [18] = assay: Tested for in vivo inhibition of galactitol accumulation in the lens of galactose-fed rats at the dose of 57.2 (mg/kg/day); format: functional, Lens of camera-type eye; procedure, shortened: as §2
Rattus norvegicus [19] = assay: Tested for in vivo inhibition of galactitol accumulation in the lens of galactose-fed rats at the dose of 86.1 (mg/kg/day); format: functional, Lens of camera-type eye; procedure, shortened: as §2
Rattus norvegicus [20] = assay: Tested for in vivo inhibition of galactitol accumulation in the sciatic nerve of galactose-fed rats at the dose of 25 (mg/kg/day); format: functional; procedure, shortened: as §3
Rattus norvegicus [21] = assay: Tested for in vivo inhibition of galactitol accumulation in the lens of galactose-fed rats at the dose of 25 (mg/kg/day); format: functional, Lens of camera-type eye

- inhibition [3]: inactive
Structure (SMILES): CCC(CC)=NN1C(=O)CC2(C(=O)N(Cc3ccc(Br)cc3F)C(=O)c3ccccc32)C1=O (centres undefined)
- Inhibition (Rattus norvegicus [1]): 98%
- Inhibition (Rattus norvegicus [2]): 71%

- inhibition [3]: inactive
Structure (SMILES): NN1C(=O)CC2(C1=O)C(=O)N(Cc1ccc(Br)cc1F)C(=O)c1ccccc12 (centres undefined)
- Inhibition (Rattus norvegicus [4]): 82%
- Inhibition (Rattus norvegicus [5]): 72%

- inhibition [3]: 82%
Structure (SMILES): COC(=O)NC(=O)CC1C(=O)N(C)C(=O)c2ccc(Br)cc21 (centres undefined)
- Inhibition (Rattus norvegicus [6]): 68%
- inhibition (Rattus norvegicus [7]): inactive

- inhibition [3]: inactive
Structure (SMILES): NN1C(=O)CC2(C1=O)C(=O)N(Cc1ccc(Br)cc1F)C(=O)c1ccc(F)cc12 (centres undefined)
- Inhibition (Rattus norvegicus [8]): 54%
- Inhibition (Rattus norvegicus [9]): 75%

- inhibition [3]: inactive
Structure (SMILES): CN1C(=O)CC2(C1=O)C(=O)N(Cc1ccc(Br)cc1F)C(=O)c1ccc(F)cc12 (centres undefined)
- Inhibition (Rattus norvegicus [10]): 28%

Structure (SMILES): COC(=O)NC(=O)CC1C(=O)N(Cc2ccc(Br)cc2F)C(=O)c2cc(OC)ccc21 (centres undefined)
- inhibition (Rattus norvegicus [11]): inactive
- Inhibition (Rattus norvegicus [12]): 68%

- inhibition [3]: 71%
Structure (SMILES): COC(=O)NC(=O)CC1C(=O)N(C)C(=O)c2ccc(F)cc21 (centres undefined)
- inhibition (Rattus norvegicus [13]): inactive
- Inhibition (Rattus norvegicus [14]): 58%

- inhibition [3]: 55%
Structure (SMILES): COC(=O)NC(=O)CC1C(=O)N(Cc2ccc(Br)cc2F)C(=O)c2ccc(F)cc21 (centres undefined)
- Inhibition (Rattus norvegicus [15]): 78%
- inhibition (Rattus norvegicus [16]): inactive

- inhibition [3]: inactive
Structure (SMILES): CC(=O)NN1C(=O)CC2(C(=O)N(Cc3ccc(Br)cc3F)C(=O)c3ccccc32)C1=O (centres undefined)
- Inhibition (Rattus norvegicus [17]): 73%
- Inhibition (Rattus norvegicus [18]): 25%

- inhibition [3]: 65%
Structure (SMILES): COC(=O)NC(=O)CC1C(=O)N(C)C(=O)c2ccc(Cl)cc21 (centres undefined)
- Inhibition (Rattus norvegicus [19]): 54% and 81%
- Inhibition (Rattus norvegicus [20]): 53%
- Inhibition (Rattus norvegicus [21]): 24%

From ChEMBL document CHEMBL1127562, “N-substituted spirosuccinimide, spiropyridazine, spiroazetidine, and acetic acid aldose reductase inhibitors derived from isoquinoline-1,3-diones. 2” (J Med Chem, 1994)
